# Measurements from ChEMBL document CHEMBL5576155, “Expanding the chemical space of ester of quinoxaline-7-carboxylate 1,4-di-N-oxide derivatives as potential antitubercular agents” (RSC Med Chem, 2024).
# How the values were obtained:
# [1] = test system: Mycobacterium tuberculosis; test: Antitubercular activity against Mycobacterium tuberculosis H37Rv assessed as reduction in microbial growth by MABA; type: functional
# How it was run: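 M. tuberculosis H37Rv tested in vitro by modified Alamar blue microplate assay (MABA), with rifampicin and isoniazid as reference drugs. MIC was the lowest drug concentration giving 90% inhibition. Triplicate independent experiments.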
# [2] = test system: Mycobacterium tuberculosis; test: Antitubercular activity against Mycobacterium tuberculosis H37Rv assessed as reduction in microbial growth incubated for 10 days under anaerobic condition followed by 28 hrs incubation with aerobic condition further incubated 7 days at 5 % CO2 condition by low-oxygen recovery assay; type: functional; details: time 436 hrs
# [3] = Cytotoxicity against mouse J774.2 cells assessed as reduction in cell viability by MTT assay; type: toxicity, cell-based
# How it was run: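 Murine macrophage J774.2 grown in RPMI 1640 with 10% FBS, 1% MEM-NEAA and 100 U mL−1 antibiotic–antifungal, at 37 °C, 5% CO2, humidified. Cells washed and plated at 1 × 10^5 per well. Serial-dilution dose–response run in triplicate, with 0.1% DMSO as negative control. Viability read by MTT colorimetric assay. CC50 derived from the dose–response.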
# [4] = Selectivity index, ratio of CC50 for cytotoxicity against mouse J774.2 cell to MIC for antibacterial activity against Mycobacterium tuberculosis H37Rv; type: toxicity; details: J774.2 cells, read-out: Selectivity Index
# How it was run: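 CC50 was measured in murine macrophage J774.2 cells grown in RPMI 1640 with 10% FBS, 1% MEM-NEAA and antibiotic–antifungal mix at 37 °C, 5% CO2. 1 × 10^5 cells per well received serial dilutions in triplicate, with 0.1% DMSO as negative control. Viability was read by MTT. SI is CC50 over the MABA MIC against H37Rv.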
Structure (SMILES),MIC [1] [µM],MIC [2] [µM],CC50 [3] [µM],selectivity ratio [4]
Cc1c(C(=O)Nc2ccc(Cl)cc2)[n+]([O-])c2cc(C(=O)OCC(C)C)ccc2[n+]1[O-],1.63,1.86,,
CCCCOC(=O)c1ccc2c(c1)[n+]([O-])c(C(=O)OC)c(C)[n+]2[O-],0.87,5.24,46.2,10.2
CC(C)OC(=O)c1ccc2c(c1)[n+]([O-])c(C(=O)c1cccs1)c(C(F)(F)F)[n+]2[O-],0.19,0.54,,
CCCCOC(=O)c1ccc2c(c1)[n+]([O-])c(C(=O)OC(C)(C)C)c(C)[n+]2[O-],14.7,128,> 200,10.2
Cc1ccc(NC(=O)c2c(C)[n+]([O-])c3cc(C(=O)OCC(C)C)ccc3[n+]2[O-])c(C)c1,> 118,> 118,> 200,10.2
CCCCOC(=O)c1ccc2c(c1)[n+]([O-])c(C(=O)c1ccccc1)c(C(F)(F)F)[n+]2[O-],0.53,0.88,48.4,10.2
CCCCOC(=O)c1ccc2c(c1)[n+]([O-])c(C(=O)c1ccccc1)c(C)[n+]2[O-],1.95,5.37,17.7,10.2
CO[C@H]1/C=C/O[C@@]2(C)Oc3c(C)c(O)c4c(O)c(c(/C=N/N5CCN(C)CC5)c(O)c4c3C2=O)NC(=O)/C(C)=C\C=C\[C@H](C)[C@H](O)[C@@H](C)[C@@H](O)[C@@H](C)[C@H](OC(C)=O)[C@@H]1C [RIFAMPIN],0.02,0.06,,
Cc1c(C(=O)Nc2ccccc2)[n+]([O-])c2cc(C(=O)OCC(C)C)ccc2[n+]1[O-],2.56,2.73,> 200,10.2
CCCCOC(=O)c1ccc2c(c1)[n+]([O-])c(C(=O)c1ccc3ccccc3c1)c(C(F)(F)F)[n+]2[O-],1.07,3.04,> 200,10.2
CC(=O)c1c(C(F)(F)F)[n+]([O-])c2ccc(C(=O)OCC(C)C)cc2[n+]1[O-],0.7,0.94,25.4,10.2
CCCCOC(=O)c1ccc2c(c1)[n+]([O-])c(C(=O)Nc1ccc(Cl)cc1)c(C)[n+]2[O-],> 117,> 117,50.3,10.2
CC(C)COC(=O)c1ccc2c(c1)[n+]([O-])c(C(=O)c1cccs1)c(C(F)(F)F)[n+]2[O-],0.55,0.77,43.9,10.2
CCCCOC(=O)c1ccc2c(c1)[n+]([O-])c(C(=O)OCc1ccccc1)c(C)[n+]2[O-],0.59,1.73,> 200,10.2
Cc1c(C(=O)c2ccccc2)[n+]([O-])c2cc(C(=O)OCC(C)C)ccc2[n+]1[O-],0.95,2.68,34.2,10.2
CCCCOC(=O)c1ccc2c(c1)[n+]([O-])c(C(=O)Nc1ccc(C)cc1C)c(C)[n+]2[O-],> 118,> 118,,

Structure (SMILES),MIC [1] [µM],MIC [2] [µM],CC50 [3] [µM],selectivity ratio [4]
CC(=O)c1c(C)[n+]([O-])c2ccc(C(=O)OCC(C)C)cc2[n+]1[O-],0.94,1.82,87.2,10.2
CC(C)COC(=O)c1ccc2c(c1)[n+]([O-])c(C(=O)c1ccc3ccccc3c1)c(C(F)(F)F)[n+]2[O-],1.38,2.33,,
CCCCOC(=O)c1ccc2c(c1)[n+]([O-])c(C(=O)OCC)c(C(F)(F)F)[n+]2[O-],0.57,0.87,> 200,10.2
CCOC(=O)c1ccc2c(c1)[n+]([O-])c(C(=O)c1cccs1)c(C(F)(F)F)[n+]2[O-],0.24,0.51,,
Cc1ccc(NC(=O)c2c(C)[n+]([O-])c3ccc(C(=O)OCC(C)C)cc3[n+]2[O-])c(C)c1,19.7,12.3,> 200,10.2
NNC(=O)c1ccncc1 [ISONIAZID],2.92,> 933,,
COC(=O)c1c(C)[n+]([O-])c2ccc(C(=O)OCC(C)C)cc2[n+]1[O-],0.84,2.01,,
CCCCOC(=O)c1ccc2c(c1)[n+]([O-])c(C(=O)c1cccs1)c(C(F)(F)F)[n+]2[O-],0.57,0.86,,
CCCCOC(=O)c1ccc2c(c1)[n+]([O-])c(C(C)=O)c(C)[n+]2[O-],0.88,2.3,58.4,10.2
CCCCOC(=O)c1ccc2c(c1)[n+]([O-])c(C(=O)OCC)c(C)[n+]2[O-],1.38,6.24,> 200,10.2
CC(C)COC(=O)c1ccc2c(c1)[n+]([O-])c(C(=O)Nc1ccccc1)c(-c1ccccc1)[n+]2[O-],0.57,1.49,> 200,10.2
CC(C)COC(=O)c1ccc2c(c1)[n+]([O-])c(C(=O)c1ccco1)c(C(F)(F)F)[n+]2[O-],0.68,1.65,81.8,10.2
CC(C)COC(=O)c1ccc2c(c1)[n+]([O-])c(C(=O)c1ccccc1)c(C(F)(F)F)[n+]2[O-],0.53,0.92,,
CCCCOC(=O)c1ccc2c(c1)[n+]([O-])c(C(C)=O)c(C(F)(F)F)[n+]2[O-],0.62,0.97,> 200,10.2
CCCCOC(=O)c1ccc2c(c1)[n+]([O-])c(C(=O)Nc1ccccc1)c(-c1ccccc1)[n+]2[O-],3.3,9.74,44.1,10.2
